Experimental data as given in ChEMBL document CHEMBL4024770, “Augmentation of Anticancer Drug Efficacy in Murine Hepatocellular Carcinoma Cells by a Peripherally Acting Competitive N-Methyl-d-aspartate (NMDA) Receptor Antagonist” (J Med Chem, 2017).
Calls of active or inactive are those of the source. No cut-off for these calls is given here.

Key:
Mus musculus [1] = species on record: Mus musculus; assay: Antagonist activity at NMDA receptor in Nras driven p53 deficient mouse HCC cell membranes assessed as inhibition of NMDA-induced intracellular Ca2+ transients at 25 to 40 uM […] by fluo-4AM dye-based fluorescence assay
Outline: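 Mouse HCC cells were loaded with Fluo-4-AM (5 μM, 45 min), then washed out for 20 min in HEPES-buffered saline, pH 7.4. Ca2+ transients were evoked by 15 s applications of 150 μM NMDA via fast perfusion. This was done alone or with antagonist at 25 or […] μM, imaged at 495 nm excitation. Data were scored as % responding, mean ± SEM, n=5.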

[2] = Displacement of [3H]-KA from KA receptor in Sprague-Dawley rat brain synaptosomes after 60 mins by scintillation counting method; type: subcellular
Mus musculus [3] = species on record: Mus musculus; assay: Antagonist activity at NMDA receptor in Nras driven p53 deficient mouse HCC cell membranes assessed as LPS-stimulated PGE2 levels at 100 uM after 24 hrs by LC-MS/MS method (reference value: 162 +/- 7%); set-up: scale not given: the % may be the effect or the level left
Outline: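 Nras-driven p53−/− mouse HCC cells in DMEM/10% FBS were incubated 24 h with or without 100 μM compound. This was done without LPS and with LPS (2.5 μg/mL) in the growth medium. Cells were washed with ice-cold HBSS and lysed in acetonitrile on ice. PGE2 in the lysates was quantified by LC-MS/MS and expressed as % of control. Mean ± SEM, n=3; one-way ANOVA/Tukey.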

IC50 [2]: > 100 µM | Activity (Mus musculus [3]): 96%
SMILES: Cl.O=C(O)c1cc([C@H]2CCN[C@@H]2C(=O)O)ccc1Cl
inhibition (Mus musculus [1]): Active
